Source: ChEMBL document CHEMBL1121900, “Analgesic narcotic antagonists. 9. 6-Methylene-8 beta-alkyl-N-(cycloalkylmethyl)-3-hydroxy- or -methoxymorphinans” (1981)
The source made the active and inactive calls. The calls are words filed in the database; no cut-off is given here.

Legend:
Mus musculus [1] = test: Inhibition of acetic acid induced mouse writhing assay following s.c. administration.; format: functional; settings: sc
[2] = biological target: T1, Opioid receptor (Rattus norvegicus) (UniProt P33533+P34975+P33535); test: Inhibition of morphine analgesia in modified rat tail flick test.; format: functional
T1 sequence (P33533 whole entry, looked up): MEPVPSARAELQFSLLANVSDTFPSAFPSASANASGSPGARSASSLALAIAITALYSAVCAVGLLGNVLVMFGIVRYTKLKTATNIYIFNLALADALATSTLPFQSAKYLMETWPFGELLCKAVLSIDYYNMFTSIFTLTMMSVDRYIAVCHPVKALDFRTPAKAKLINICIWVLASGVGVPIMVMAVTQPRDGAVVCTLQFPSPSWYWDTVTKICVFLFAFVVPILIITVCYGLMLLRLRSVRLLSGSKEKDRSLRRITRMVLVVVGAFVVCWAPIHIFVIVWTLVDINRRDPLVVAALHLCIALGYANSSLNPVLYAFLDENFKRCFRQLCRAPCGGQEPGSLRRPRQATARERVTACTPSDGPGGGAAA
T1 sequence (P33535 whole entry, looked up): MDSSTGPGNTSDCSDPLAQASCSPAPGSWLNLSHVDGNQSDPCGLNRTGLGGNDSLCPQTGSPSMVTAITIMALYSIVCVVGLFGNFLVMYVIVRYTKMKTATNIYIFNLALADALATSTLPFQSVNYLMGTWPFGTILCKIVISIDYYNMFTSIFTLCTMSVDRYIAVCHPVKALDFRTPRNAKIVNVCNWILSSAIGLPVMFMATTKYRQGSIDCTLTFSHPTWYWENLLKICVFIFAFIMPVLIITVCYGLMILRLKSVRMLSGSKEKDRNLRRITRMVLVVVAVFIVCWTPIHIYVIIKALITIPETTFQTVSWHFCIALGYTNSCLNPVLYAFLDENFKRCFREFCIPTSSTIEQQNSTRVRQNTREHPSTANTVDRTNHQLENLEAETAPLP
T1 sequence (P34975 whole entry, looked up): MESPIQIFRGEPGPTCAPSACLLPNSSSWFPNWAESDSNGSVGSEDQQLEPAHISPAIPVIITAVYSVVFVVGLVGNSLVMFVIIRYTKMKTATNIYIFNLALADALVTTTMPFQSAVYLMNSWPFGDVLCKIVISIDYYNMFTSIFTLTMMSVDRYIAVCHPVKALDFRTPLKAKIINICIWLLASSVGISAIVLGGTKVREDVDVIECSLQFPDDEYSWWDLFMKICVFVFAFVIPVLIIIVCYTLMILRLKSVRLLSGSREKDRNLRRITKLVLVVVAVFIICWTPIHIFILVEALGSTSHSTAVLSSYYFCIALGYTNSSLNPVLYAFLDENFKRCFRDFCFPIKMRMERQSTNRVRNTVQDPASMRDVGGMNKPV
In short: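 Narcotic antagonist activity measured by modified rat tail-flick against an ED80 dose of morphine. Free bases dissolved by dropwise 1 N HCl, then diluted. At least five rats per dose and at least three doses per drug; AD50 determined.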

Mus musculus [3] = test: Inhibition of acetic acid induced mouse writhing assay following s.c. administration; Inactive at 30 uMol/kg.; format: functional, organism-based; settings: 30 uM
[4] = biological target: T1, Opioid receptor (Rattus norvegicus); test: Inhibition of morphine analgesia in modified rat tail flick test; Inactive at 25 uMol/kg.; format: functional; settings: 25 uM
Mus musculus [5] = test: Inhibition of acetic acid induced mouse writhing assay following s.c. administration; Inactive.; format: functional, organism-based
Mus musculus [6] = test: Inhibition of acetic acid induced mouse writhing assay following s.c. administration; Inactive at 50 uMol/kg.; format: functional, organism-based; settings: 50 uM

| Compound | ED50 (Mus musculus [1]) | ED50 [2] | further results |
| --- | --- | --- | --- |
| C=C1C[C@H](C)C2C3Cc4ccc(OC)cc4C2(CCN3CC2CCC2)C1 (stereo partly specified) | 16.5 µmol/kg | 14.1 µmol/kg |  |
| C=C1C[C@H](CC)C2C3Cc4ccc(O)cc4C2(CCN3CC2CC2)C1 (stereo partly specified) |  | 2.8 µmol/kg | ED50 (Mus musculus [3]): inactive |
| O=C1CCC2C3Cc4ccc(O)cc4C2(CCN3CC2CCC2)C1 (stereo unspecified) |  |  | ED50 [4]: inactive |
| O=C1CC[C@@]2(O)[C@H]3Cc4ccc(O)c5c4[C@@]2(CCN3CC2CC2)[C@H]1O5 [NALTREXONE] | > 28 µmol/kg |  |  |
| C=CCN1CC[C@]23c4c5ccc(O)c4O[C@H]2C(=O)CC[C@@]3(O)[C@H]1C5 |  |  | ED50 (Mus musculus [5]): inactive |
| C=C1C[C@H](C)C2C3Cc4ccc(O)cc4C2(CCN3CC2CC2)C1 (stereo partly specified) | 5.3 µmol/kg | 0.89 µmol/kg |  |
| COc1ccc2c(c1)[C@]13CCN(CC4CC4)[C@H](C2)[C@@H]1[C@@H](C)CC(=O)C3 |  | 4.3 µmol/kg |  |
| CC[C@H]1CC(=O)CC23CCN(CC4CCC4)C(Cc4ccc(O)cc42)C13 (stereo partly specified) | 0.54 µmol/kg | 0.82 µmol/kg |  |
| C[C@H]1[C@H]2Cc3ccc(O)cc3[C@]1(C)CCN2CC1CC1 |  | 0.81 µmol/kg |  |
| C=C1C[C@H](C)C2C3Cc4ccc(OC)cc4C2(CCN3CC2CC2)C1 (stereo partly specified) | 9.5 µmol/kg | 11.3 µmol/kg |  |
| C[C@H]1CC(=O)CC23CCN(CC4CC4)C(Cc4ccc(O)cc42)C13 (stereo partly specified) | 10.2 µmol/kg | 1.8 µmol/kg |  |
| CC(C)=CCN1CC[C@]2(C)c3cc(O)ccc3C[C@H]1[C@H]2C [(+)-PENTAZOCINE] | 12.9 µmol/kg | 36.4 µmol/kg |  |
| C=C1CCC2C3Cc4ccc(O)cc4C2(CCN3CC2CCC2)C1 (stereo unspecified) | 0.22 µmol/kg | > 24 µmol/kg |  |
| C=CCN1CC[C@]23c4c5ccc(O)c4O[C@H]2[C@@H](O)C=C[C@H]3[C@H]1C5 [NALORPHINE] | 3.5 µmol/kg | 2.5 µmol/kg |  |
| C=C1CCC2C3Cc4ccc(O)cc4C2(CCN3CC2CC2)C1 (stereo unspecified) | 1.2 µmol/kg | 0.37 µmol/kg |  |
| CC[C@H]1CC(=O)CC23CCN(CC4CC4)C(Cc4ccc(O)cc42)C13 (stereo partly specified) |  | 4.7 µmol/kg | ED50 (Mus musculus [6]): inactive |
| C=C1CCC2C3Cc4ccc(OC)cc4C2(CCN3CC2CCC2)C1 (stereo unspecified) | 3.2 µmol/kg | > 20 µmol/kg |  |
| O=C1CCC2C3Cc4ccc(O)cc4C2(CCN3CC2CC2)C1 (stereo unspecified) | 3.3 µmol/kg | 7.4 µmol/kg |  |
| C[C@H]1CC(=O)CC23CCN(CC4CCC4)C(Cc4ccc(O)cc42)C13 (stereo partly specified) | 0.29 µmol/kg | 2.8 µmol/kg |  |
| C=C1C[C@H](C)C2C3Cc4ccc(O)cc4C2(CCN3CC2CCC2)C1 (stereo partly specified) | 0.53 µmol/kg | 2.5 µmol/kg |  |
| COc1ccc2c(c1)C13CCN(CC4CCC4)C(C2)C1[C@@H](C)CC(=O)C3 (stereo partly specified) | 1.38 µmol/kg | 16.4 µmol/kg |  |
| COc1ccc2c(c1)C13CCN(CC4CCC4)C(C2)C1CCC(=O)C3 (stereo unspecified) |  |  | ED50 [4]: inactive |
| Oc1ccc2c(c1)[C@@]13CCCC[C@@]1(O)[C@@H](C2)N(CC1CCC1)CC3 |  | 2 µmol/kg |  |
| C=C1C[C@H](CC)C2C3Cc4ccc(O)cc4C2(CCN3CC2CCC2)C1 (stereo partly specified) | > 28 µmol/kg | 21.2 µmol/kg |  |
